≈ marks a conversion by molar mass, not a printed value.
Columns and labels:
[1] = biological target: Peroxisome proliferator-activated receptor (Homo sapiens) (UniProt P37231+Q07869+Q03181); assay: Activation of PPAR in human HepG2 cells at 10 ug/ml after 24 hrs by luciferase reporter gene assay relative to rosiglitazone; format: cell-based
How it was run: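 HepG2 cells in low-glucose DMEM with 100 U mL-1 streptomycin/penicillin, plated at 1.5 × 10⁴ per well a day before transfection. At 70% confluence they were co-transfected with pPPRE-Luc (firefly) and phRL-TK (renilla). After 24 h the medium was replaced with sample-containing medium, with rosiglitazone as positive control. Dual firefly/renilla luciferase was read after a further 24 h; untransfected cells served as blank.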

Rattus norvegicus = species: Rattus norvegicus; assay: Inhibition of rat intestine alpha-glucosidase using maltose as substrate after 10 mins by spectrometric analysis relative to acarbose; parameters: concentration or dose not given beside the values
How it was run: (§1)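 Enzyme and sample were preincubated at 37 °C for 10 min. Then 0.1 mol L-1 maltose was added and incubated 10 min at room temperature. The reaction was stopped and OD read at 490 nm. Blank (no enzyme, no sample) and negative (no sample) controls were run alongside.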

[2] = Inhibition of rat intestine alpha-glucosidase using maltose as substrate after 10 mins by spectrometric analysis; how it was run: as §1
[3] = biological target: T1, Peroxisome proliferator-activated receptor (Homo sapiens, UniProt P37231+Q07869+Q03181); assay: Activation of PPAR in human HepG2 cells after 24 hrs by luciferase reporter gene assay; format: cell-based
T1 sequence (P37231 whole entry): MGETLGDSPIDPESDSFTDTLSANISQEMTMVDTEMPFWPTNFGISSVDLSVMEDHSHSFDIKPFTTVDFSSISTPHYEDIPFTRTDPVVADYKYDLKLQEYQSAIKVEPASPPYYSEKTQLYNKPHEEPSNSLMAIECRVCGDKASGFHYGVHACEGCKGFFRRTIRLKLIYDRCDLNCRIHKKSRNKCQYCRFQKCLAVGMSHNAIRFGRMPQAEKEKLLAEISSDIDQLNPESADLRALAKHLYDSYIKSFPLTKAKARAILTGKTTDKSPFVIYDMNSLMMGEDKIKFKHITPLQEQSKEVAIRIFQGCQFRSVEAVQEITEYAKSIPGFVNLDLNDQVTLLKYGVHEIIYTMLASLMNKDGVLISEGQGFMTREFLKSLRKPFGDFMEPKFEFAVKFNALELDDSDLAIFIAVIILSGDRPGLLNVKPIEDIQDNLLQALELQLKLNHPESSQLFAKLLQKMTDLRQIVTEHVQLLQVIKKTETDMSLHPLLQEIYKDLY
T1 sequence (Q07869 whole entry): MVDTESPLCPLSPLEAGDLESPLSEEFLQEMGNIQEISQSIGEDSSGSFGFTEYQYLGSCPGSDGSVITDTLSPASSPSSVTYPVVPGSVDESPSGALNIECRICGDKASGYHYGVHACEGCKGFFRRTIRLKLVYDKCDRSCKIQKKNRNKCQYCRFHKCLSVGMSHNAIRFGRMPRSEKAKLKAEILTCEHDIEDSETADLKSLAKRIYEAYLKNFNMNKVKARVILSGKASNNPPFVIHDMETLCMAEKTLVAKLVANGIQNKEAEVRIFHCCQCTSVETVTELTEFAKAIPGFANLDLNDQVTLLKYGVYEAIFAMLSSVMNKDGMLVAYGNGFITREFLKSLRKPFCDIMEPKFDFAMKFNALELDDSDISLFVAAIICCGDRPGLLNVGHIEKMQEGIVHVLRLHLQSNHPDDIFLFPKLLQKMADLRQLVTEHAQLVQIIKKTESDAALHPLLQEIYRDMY
T1 sequence (Q03181 whole entry): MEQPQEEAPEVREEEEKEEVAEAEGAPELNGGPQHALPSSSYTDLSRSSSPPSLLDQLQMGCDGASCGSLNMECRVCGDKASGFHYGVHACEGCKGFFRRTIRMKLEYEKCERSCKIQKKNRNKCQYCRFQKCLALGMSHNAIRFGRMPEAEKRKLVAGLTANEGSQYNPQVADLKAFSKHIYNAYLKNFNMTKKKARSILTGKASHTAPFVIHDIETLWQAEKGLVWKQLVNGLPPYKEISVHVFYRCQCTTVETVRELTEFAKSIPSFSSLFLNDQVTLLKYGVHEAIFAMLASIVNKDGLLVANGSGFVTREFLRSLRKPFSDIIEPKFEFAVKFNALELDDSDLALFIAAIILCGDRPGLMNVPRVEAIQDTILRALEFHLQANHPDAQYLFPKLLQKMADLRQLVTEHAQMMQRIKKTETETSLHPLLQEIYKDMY

Activity [1] [%] | inhibition (Rattus norvegicus) [%] | IC50 [2] [µg/mL] | EC50 [3] [µg/mL] | SMILES
57.3 | 14.1 | – | – | COc1ccc2cc(CCC(=O)CC(Nc3ccc(S(N)(=O)=O)cc3)c3cccc(C)c3)ccc2c1 (stereo not given)
22.4 | 53.7 | – | – | COc1ccc2cc(CCC(=O)CC(Nc3ccc(S(=O)(=O)Nc4cc(C)on4)cc3)c3ccc(Cl)c(Cl)c3)ccc2c1 (stereo not given)
2.87 | 1.42 | – | – | COc1ccc2cc(CCC(=O)CC(Nc3cc(C)on3)c3ccc(Br)cc3)ccc2c1 (stereo not given)
64.5 | 20.3 | – | – | COc1ccc2cc(CCC(=O)CC(Nc3ccc(S(=O)(=O)Nc4cc(C)on4)cc3)c3ccc(Cl)cc3Cl)ccc2c1 (stereo not given)
58.7 | 40.8 | – | – | COc1ccc2cc(CCC(=O)CC(Nc3ccc(S(N)(=O)=O)cc3)c3cccc(Cl)c3)ccc2c1 (stereo not given)
19.1 | 6.39 | – | – | COc1ccc2cc(CCC(=O)CC(Nc3ccc(S(N)(=O)=O)cc3)c3ccc4cc(OC)ccc4c3)ccc2c1 (stereo not given)
12.6 | 0.35 | – | – | COc1ccc2cc(CCC(=O)CC(Nc3cc(C)on3)c3ccc4c(c3)OCO4)ccc2c1 (stereo not given)
81.8 | 41.6 | – | – | COc1ccc2cc(CCC(=O)CC(Nc3ccc(S(=O)(=O)Nc4cc(C)on4)cc3)c3cccc([N+](=O)[O-])c3)ccc2c1 (stereo not given)
4.18 | 24.6 | – | – | COc1ccc2cc(CCC(=O)CC(Nc3cc(C)on3)c3ccc([N+](=O)[O-])cc3)ccc2c1 (stereo not given)
14.8 | 32.7 | – | – | COc1ccc2cc(CCC(=O)CC(Nc3ccc(S(N)(=O)=O)cc3)c3cccc([N+](=O)[O-])c3)ccc2c1 (stereo not given)
43 | 19.2 | – | – | COc1ccc2cc(CCC(=O)CC(Nc3ccc(S(=O)(=O)Nc4cc(C)on4)cc3)c3ccc4c(c3)OCO4)ccc2c1 (stereo not given)
13.8 | 7.07 | – | – | COc1ccc2cc(CCC(=O)CC(Nc3ccc(S(=O)(=O)Nc4cc(C)on4)cc3)c3ccc(O)cc3)ccc2c1 (stereo not given)
83.3 | 14.3 | – | – | CCCCOc1ccc(C(CC(=O)CCc2ccc3cc(OC)ccc3c2)Nc2ccc(S(=O)(=O)Nc3cc(C)on3)cc2)cc1 (stereo not given)
5.3 | 21.4 | – | – | COc1ccc2cc(CCC(=O)CC(Nc3cc(C)on3)c3ccc(O)cc3)ccc2c1 (stereo not given)
68.4 | 70.5 | 3.24 (≈ 5.55 µM) | – | COc1ccc2cc(CCC(=O)CC(Nc3ccc(S(=O)(=O)Nc4cc(C)on4)cc3)c3cccc(C)c3)ccc2c1 (stereo not given)
48.4 | 50.8 | – | – | COc1ccc(C(CC(=O)CCc2ccc3cc(OC)ccc3c2)Nc2ccc(S(=O)(=O)Nc3cc(C)on3)cc2)cc1 (stereo not given)
6.32 | 26.3 | – | – | COc1ccc2cc(CCC(=O)CC(Nc3cc(C)on3)c3ccc(Cl)cc3)ccc2c1 (stereo not given)
5.83 | 7.36 | – | – | COc1ccc2cc(CCC(=O)CC(Nc3cc(C)on3)c3ccccc3)ccc2c1 (stereo not given)
11.5 | 13 | – | – | COc1ccc2cc(CCC(=O)CC(Nc3cc(C)on3)c3ccc(Cl)cc3Cl)ccc2c1 (stereo not given)
19.6 | 47.1 | – | – | COc1ccc2cc(CCC(=O)CC(Nc3ccc(S(=O)(=O)Nc4cc(C)on4)cc3)c3cccc(Cl)c3)ccc2c1 (stereo not given)
36.7 | 24.7 | – | – | COc1ccc2cc(CCC(=O)CC(Nc3ccc(S(=O)(=O)Nc4cc(C)on4)cc3)c3cccc(F)c3)ccc2c1 (stereo not given)
9.87 | -4.32 | – | – | COc1ccc2cc(CCC(=O)CC(Nc3ccc(S(N)(=O)=O)cc3)c3ccc4c(c3)OCO4)ccc2c1 (stereo not given)

Activity [1] [%] | inhibition (Rattus norvegicus) [%] | IC50 [2] [µg/mL] | EC50 [3] [µg/mL] | SMILES
3.13 | 10.8 | – | – | COc1ccc(C(CC(=O)CCc2ccc3cc(OC)ccc3c2)Nc2cc(C)on2)cc1 (stereo not given)
18 | -4.69 | – | – | CCCCOc1ccc(C(CC(=O)CCc2ccc3cc(OC)ccc3c2)Nc2ccc(S(N)(=O)=O)cc2)cc1 (stereo not given)
5.37 | 22.3 | – | – | COc1ccc2cc(CCC(=O)CC(Nc3cc(C)on3)c3ccc(Cl)c(Cl)c3)ccc2c1 (stereo not given)
71.9 | 66.3 | 4.07 (≈ 7.78 µM) | 6.74 (≈ 12.9 µM) | COc1ccc2cc(CCC(=O)CC(Nc3ccc(S(N)(=O)=O)cc3)c3ccc(Cl)cc3)ccc2c1 (stereo not given)
30.1 | 13.3 | – | – | COc1ccc2cc(CCC(=O)CC(Nc3cc(C)on3)c3cccc(F)c3)ccc2c1 (stereo not given)
6.33 | 11 | – | – | CCCCOc1ccc(C(CC(=O)CCc2ccc3cc(OC)ccc3c2)Nc2cc(C)on2)cc1 (stereo not given)
12.7 | 10.2 | – | – | COc1ccc2cc(CCC(=O)CC(Nc3cc(C)on3)c3cccc(C)c3)ccc2c1 (stereo not given)
41.6 | 15.8 | – | – | COc1cccc(C(CC(=O)CCc2ccc3cc(OC)ccc3c2)Nc2cc(C)on2)c1 (stereo not given)
11.5 | 7.23 | – | – | COc1ccc2cc(CCC(=O)CC(Nc3cc(C)on3)c3ccc(C)cc3)ccc2c1 (stereo not given)
58.5 | 15.8 | – | – | COc1ccc2cc(CCC(=O)CC(Nc3ccc(S(=O)(=O)Nc4cc(C)on4)cc3)c3ccc(C)cc3)ccc2c1 (stereo not given)
78.2 | 12.7 | – | – | COc1cccc(C(CC(=O)CCc2ccc3cc(OC)ccc3c2)Nc2ccc(S(=O)(=O)Nc3cc(C)on3)cc2)c1 (stereo not given)
60.3 | 15.7 | – | – | COc1cccc(C(CC(=O)CCc2ccc3cc(OC)ccc3c2)Nc2ccc(S(N)(=O)=O)cc2)c1 (stereo not given)
9.11 | 24.4 | – | – | COc1ccc2cc(CCC(=O)CC(Nc3cc(C)on3)c3cccc([N+](=O)[O-])c3)ccc2c1 (stereo not given)
73.4 | 52.8 | 4.14 (≈ 8.2 µM) | 5.56 (≈ 11 µM) | COc1ccc2cc(CCC(=O)CC(Nc3ccc(S(N)(=O)=O)cc3)c3ccc(O)cc3)ccc2c1 (stereo not given)
6.64 | 46.8 | – | – | COc1ccc2cc(CCC(=O)CC(Nc3ccc(S(N)(=O)=O)cc3)c3ccco3)ccc2c1 (stereo not given)
67.3 | 79.7 | 2.92 (≈ 5.15 µM) | 8.21 (≈ 14.5 µM) | COc1ccc2cc(CCC(=O)CC(Nc3ccc(S(N)(=O)=O)cc3)c3ccc(Br)cc3)ccc2c1 (stereo not given)
4.86 | 26.3 | – | – | COc1ccc2cc(CCC(=O)CC(Nc3cc(C)on3)c3cccc(Cl)c3)ccc2c1 (stereo not given)
3.92 | 44.2 | – | – | COc1ccc2cc(CCC(=O)CC(Nc3ccc(S(=O)(=O)Nc4cc(C)on4)cc3)c3ccc(Cl)cc3)ccc2c1 (stereo not given)
61 | 41.7 | – | – | COc1ccc2cc(CCC(=O)CC(Nc3ccc(S(N)(=O)=O)cc3)c3ccccc3)ccc2c1 (stereo not given)
45.8 | 34.8 | – | – | COc1ccc2cc(CCC(=O)CC(Nc3ccc(S(N)(=O)=O)cc3)c3ccc(Cl)c(Cl)c3)ccc2c1 (stereo not given)
46.8 | 31.6 | – | – | COc1ccc2cc(CCC(=O)CC(Nc3ccc(S(N)(=O)=O)cc3)c3ccc([N+](=O)[O-])cc3)ccc2c1 (stereo not given)
17.8 | 14.9 | – | – | COc1ccc2cc(CCC(=O)CC(Nc3ccc(S(=O)(=O)Nc4cc(C)on4)cc3)c3ccccc3)ccc2c1 (stereo not given)

Source: ChEMBL document CHEMBL1955714, “Synthesis and antidiabetic performance of β-amino ketone containing nabumetone moiety” (Bioorg Med Chem, 2012)
